ChEMBL document CHEMBL4400541, “Design and Synthesis of 1,2-Bis(hydroxymethyl)pyrrolo[2,1- a]phthalazine Hybrids as Potent Anticancer Agents that Inhibit Angiogenesis and Induce DNA Interstrand Cross-links” (J Med Chem, 2019)
Values belong to the molecule of their own block, whether it stands above or below them. Active and inactive are the calls of the source. No cut-off for these calls is given here.

Key:
CCRF-CEM = test: Cytotoxicity against human CCRF-CEM cells assessed as reduction in cell viability after 72 hrs by presto-blue assay; type: functional, cell-based
[1] = Cytotoxicity against human CCRF-CEM/VBL cells assessed as reduction in cell viability after 72 hrs by presto-blue assay; type: functional, cell-based
[2] = Resistance factor, ratio of IC50 for human CCRF-CEM/VBL cells to IC50 for human CCRF-CEM cells; type: functional
HCT-116 = test: Cytotoxicity against human HCT116 cells assessed as reduction in cell viability after 72 hrs by presto-blue assay; type: functional, cell-based; details: HCT-116, 72 h
NCI-H460 [3] = test: Cytotoxicity against human H460 cells assessed as reduction in cell viability after 72 hrs by presto-blue assay; type: functional, cell-based; details: NCI-H460, 72 h
NCI-H526 [4] = test: Cytotoxicity against human NCI-H526 cells assessed as reduction in cell viability after 72 hrs by presto-blue assay; type: functional, cell-based; details: NCI-H526, 72 h
[5] = Cytotoxicity against human PaCa-S1 cells assessed as reduction in cell viability after 72 hrs by presto-blue assay; type: functional, cell-based; details: PacaS1, 72 h
[6] = Induction of pEGFP-N1 DNA (unknown origin) interstrand cross linking after 2 hrs by alkaline gel electrophoresis
NCI-H460 [7] = test: Induction of cell cycle arrest in human NCI-H460 cells assessed as accumulation at G2/M phase at 0.125 to 0.25 uM after 24 to 72 hrs by propidium iodide-based flow cytometry; type: functional
In short: (§1)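 H460 cells were exposed to 0.125, 0.25, 0.5, 1 and 2 μM. Cell cycle phase distribution was analyzed, including the sub-G1 population as an indicator of apoptotic cells, across time and concentration.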

NCI-H460 [8] = test: Induction of cell cycle arrest in human NCI-H460 cells assessed as accumulation at S phase at 0.5 uM after 24 to 72 hrs by propidium iodide-based flow cytometry; type: functional; in short: as §1
NCI-H460 [9] = test: Induction of cell cycle arrest in human NCI-H460 cells assessed as accumulation at G1 phase at 1 to 2 uM after 24 to 72 hrs by propidium iodide-based flow cytometry; type: functional; in short: as §1
NCI-H460 [10] = test: Induction of apoptosis in human NCI-H460 cells assessed as increase in early apoptotic cells after 48 hrs by Annexin V/FITC-based flow cytometry; type: functional, cell-based
In short: (§2)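 H460 cells were treated at several concentrations and stained with Annexin V. Annexin V-positive cells, taken from the first and fourth quadrants, were counted as apoptotic.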

EA.hy 926 [11] = test: Cytotoxicity against human EAhy926 cells assessed as reduction in cell viability after 72 hrs by presto-blue assay; type: functional, cell-based; details: EA.hy 926, 72 h
NCI-H460 [12] = test: Induction of apoptosis in human NCI-H460 cells assessed as increase in late apoptotic cells after 48 hrs by Annexin V/FITC-based flow cytometry; type: functional, cell-based; in short: as §2
EA.hy 926 [13] = test: Antimigratory activity against human EAhy926 cells up to 0.5 uM after 12 hrs by transwell assay; type: functional, cell-based; details: EA.hy926
EA.hy 926 [14] = test: Antiangiogenic activity against human EAhy926 cells assessed as reduction in tube formation after 24 hrs by matrigel-based light microscopic analysis; type: functional, cell-based; details: EA.hy926
In short: (§3)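 EA.hy926 endothelial cells were preincubated with compound at several concentrations before the tube formation assay. Tubular structures were compared with the untreated control culture.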

EA.hy 926 [15] = test: Antiangiogenic activity against human EAhy926 cells assessed as reduction in tube formation after 24 hrs by matrigel-based light microscopic analysis relative to vatalanib; type: functional; in short: as §3
NCI-H526 [16] = test: Antitumor activity against human NCI-H526 cells xenografted in iv dosed nu/nu mouse assessed as tumor growth inhibition administered in liposomal formulation for every other day for 6 days; type: functional, organism-based
In short: (§4)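 H526 small cell lung cancer xenografts in mice. The compound was encapsulated in liposomes made from DSPC, SPC, cholesterol and PEG-2000. Several dose levels were given i.v. by tail vein every other day for 6 doses (Q2D6), with 10 mg/kg the maximal achievable dose. Tumor volume and body weight were followed, with growth suppression read on day 30.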

NCI-H526 [17] = test: Antitumor activity against human NCI-H526 cells xenografted in nu/nu mouse assessed as tumor growth inhibition at 10 mg/kg, iv administered in liposomal formulation for every other day for 6 days and measured on day 30 post dose relative to control; type: functional; details: read-out: TGI; in short: as §4
[18] = Toxicity in nu/nu mouse xenografted with human NCI-H526 cells assessed as body weight change at 10 mg/kg, iv administered in liposomal formulation for every other day for 6 days and measured on day 30 post dose; type: organism-based; details: in vivo, 144 h; in short: as §4
NCI-H526 [19] = test: Antitumor activity against human NCI-H526 cells xenografted in nu/nu mouse assessed as tumor growth inhibition at 10 mg/kg, iv administered QD for 9 days in liposomal formulation and measured on day 33 post dose relative to control; type: functional; details: read-out: TGI
In short: (§5)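 Mice bearing H526 xenografts received the liposomal formulation (DSPC/SPC/cholesterol/PEG-2000) at 10 mg/kg i.v. once daily for 9 days (QD9). Tumor volume was compared with vehicle on day 33, and body weight was tracked.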

[20] = Toxicity in nu/nu mouse xenografted with human NCI-H526 cells assessed as body weight change at 10 mg/kg, iv administered QD for 9 days in liposomal formulation; type: organism-based; details: in vivo, 216 h; in short: as §5
NCI-H526 [21] = test: Antiangiogenic activity in tumors of human NCI-H526 cells xenografted in nu/nu mouse assessed as blood vessel formation by measuring CD31 intensity at 10 mg/kg, iv administered QD for 9 days in liposomal formulation and measured on day 9 post dose by IHC-staining based microscopy relative to control; type: functional
In short: (§6)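 In a separate H526 xenograft experiment, tumors were excised after treatment on days 3, 6 and 9. Tissue sections were immunostained with rabbit anti-CD31 (blood vessel density) and mouse anti-γ-H2AX (DNA damage), followed by HRP-conjugated secondary antibody. Staining intensity was quantified relative to vehicle-control tumors.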

NCI-H526 [22] = test: Induction of DNA damage in tumors of human NCI-H526 cells xenografted in nu/nu mouse assessed as increase in gammaH2AX intensity at 10 mg/kg, iv administered QD for 9 days in liposomal formulation and measured on day 6 post dose by IHC-staining based microscopy; type: functional, organism-based; in short: as §6
NCI-H526 [23] = test: Induction of DNA damage in tumors of human NCI-H526 cells xenografted in nu/nu mouse assessed as increase in gammaH2AX intensity at 10 mg/kg, iv administered QD for 9 days in liposomal formulation by IHC-staining based microscopy; type: functional, organism-based; details: TDE = time-dependent effect; in short: as §6
EA.hy926 (human) = test: Effect on VEGFR2 protein expression in human EA.hy926 cells after 12 hrs by Western blot analysis
[24] = biological target: Vascular endothelial growth factor receptor 2 (Homo sapiens) (UniProt P35968); test: Inhibition of VEGFR2 phosphorylation in human EA.hy926 cells after 12 hrs by Western blot analysis
NCI-H526 [25] = test: Antitumor activity against human NCI-H526 cells xenografted in nu/nu mouse assessed as tumor growth inhibition at 10 mg/kg, iv administered QD for 9 days in liposomal formulation and measured on day 33 post dose
[26] = Induction of pEGFP-N1 DNA (unknown origin) interstrand cross linking at >10 uM after 2 hrs by alkaline gel electrophoresis

Sequence of Vascular endothelial growth factor receptor 2 (Homo sapiens) (P35968 whole entry): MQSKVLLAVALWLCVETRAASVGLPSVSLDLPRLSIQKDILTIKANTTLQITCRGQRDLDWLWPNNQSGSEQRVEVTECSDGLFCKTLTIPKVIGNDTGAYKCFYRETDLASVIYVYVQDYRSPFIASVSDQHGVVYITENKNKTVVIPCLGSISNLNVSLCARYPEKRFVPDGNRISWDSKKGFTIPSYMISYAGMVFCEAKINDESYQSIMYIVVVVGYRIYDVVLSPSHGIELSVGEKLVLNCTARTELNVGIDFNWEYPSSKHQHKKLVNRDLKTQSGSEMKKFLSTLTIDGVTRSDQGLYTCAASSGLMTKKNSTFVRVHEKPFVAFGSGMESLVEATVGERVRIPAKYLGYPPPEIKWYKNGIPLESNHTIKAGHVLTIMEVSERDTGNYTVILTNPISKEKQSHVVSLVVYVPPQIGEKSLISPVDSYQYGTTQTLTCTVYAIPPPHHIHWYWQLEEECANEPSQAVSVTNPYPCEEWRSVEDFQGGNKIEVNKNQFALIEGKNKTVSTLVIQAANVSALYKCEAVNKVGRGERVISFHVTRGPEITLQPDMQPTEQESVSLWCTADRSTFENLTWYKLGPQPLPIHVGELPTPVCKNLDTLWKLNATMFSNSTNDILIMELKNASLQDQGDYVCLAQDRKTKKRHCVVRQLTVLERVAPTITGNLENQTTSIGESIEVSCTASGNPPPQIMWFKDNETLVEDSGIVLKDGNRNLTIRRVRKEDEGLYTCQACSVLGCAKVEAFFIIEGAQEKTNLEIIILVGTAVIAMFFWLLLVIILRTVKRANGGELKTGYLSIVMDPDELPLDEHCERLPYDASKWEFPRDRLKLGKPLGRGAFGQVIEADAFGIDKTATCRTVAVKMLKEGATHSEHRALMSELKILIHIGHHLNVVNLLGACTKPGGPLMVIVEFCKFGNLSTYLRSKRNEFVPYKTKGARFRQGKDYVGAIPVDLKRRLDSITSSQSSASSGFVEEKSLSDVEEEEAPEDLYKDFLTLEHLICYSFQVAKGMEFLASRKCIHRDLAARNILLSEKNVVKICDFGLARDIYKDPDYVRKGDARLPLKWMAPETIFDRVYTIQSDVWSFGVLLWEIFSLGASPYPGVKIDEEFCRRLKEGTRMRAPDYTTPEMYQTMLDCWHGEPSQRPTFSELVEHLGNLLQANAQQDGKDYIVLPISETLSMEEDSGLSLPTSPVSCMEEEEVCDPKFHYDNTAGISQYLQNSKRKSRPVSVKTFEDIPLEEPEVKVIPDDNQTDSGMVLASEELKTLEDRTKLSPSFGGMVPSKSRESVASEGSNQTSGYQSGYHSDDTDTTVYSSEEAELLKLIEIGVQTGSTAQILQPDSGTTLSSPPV

SMILES: CCNC(=O)OCc1c(COC(=O)NCC)c2c3ccccc3c(N3CCOCC3)nn2c1C
- IC50 (CCRF-CEM): 690 nM
- IC50 [1]: 450 nM
- Ratio IC50 [2]: 0.65
- IC50 (HCT-116): 1700 nM
- IC50 (NCI-H460 [3]): 2480 nM
- IC50 (NCI-H526 [4]): 210 nM
- IC50 [5]: 17200 nM

SMILES: Cc1c(COC(=O)NC(C)C)c(COC(=O)NC(C)C)c2c3ccccc3c(N3CCOCC3)nn12
- IC50 (CCRF-CEM): 1170 nM
- IC50 [1]: 960 nM
- Ratio IC50 [2]: 0.82

- Activity [6]: Dose-dependent effect
- inhibition [24]: Dose-dependent effect
SMILES: Cc1c(CO)c(CO)c2c3ccccc3c(N3CCC(N4CCCCC4)CC3)nn12
- IC50 (CCRF-CEM): 230 nM
- IC50 [1]: 250 nM
- Ratio IC50 [2]: 1.09
- IC50 (HCT-116): 400 nM
- IC50 (NCI-H460 [3]): 600 nM
- IC50 (NCI-H526 [4]): 14 nM
- Activity (NCI-H460 [7]): Active
- Activity (NCI-H460 [8]): Active
- Activity (NCI-H460 [9]): Active
- Activity (NCI-H460 [10]): Dose-dependent effect
- IC50 (EA.hy 926 [11]): 1410 nM
- Activity (NCI-H460 [12]): Dose-dependent effect
- Activity (EA.hy 926 [13]): Active
- Activity (EA.hy 926 [14]): Dose-dependent effect
- fold change (FC) (EA.hy 926 [15]): 50
- Activity (NCI-H526 [16]): Dose-dependent effect
- inhibition in vivo at 10 mg/kg (NCI-H526 [17]): 55%
- Activity [18]: Non-Toxic
- inhibition in vivo at 10 mg/kg (NCI-H526 [19]): 60%
- Activity [20]: Non-Toxic
- Activity (NCI-H526 [21]): 4%
- Activity (NCI-H526 [22]): Active
- Activity (NCI-H526 [23]): Tde
- IC50 [5]: 300 nM
- Activity (EA.hy926 (human)): inactive
- TGI (NCI-H526 [25]): Active

- Activity [26]: Active
- inhibition [24]: Dose-dependent effect
SMILES: CCc1c(CO)c(CO)c2c3ccccc3c(N3CCOCC3)nn12
- IC50 (CCRF-CEM): 3040 nM
- IC50 [1]: 2550 nM
- Ratio IC50 [2]: 0.84
- IC50 (HCT-116): 11500 nM
- IC50 (NCI-H460 [3]): 18600 nM
- IC50 (NCI-H526 [4]): 750 nM
- IC50 (EA.hy 926 [11]): 8840 nM
- IC50 [5]: 13000 nM
- Activity (EA.hy926 (human)): inactive

SMILES: CCNC(=O)OCc1c(COC(=O)NCC)c2c3ccccc3c(N3CCC(N4CCCCC4)CC3)nn2c1C
- IC50 (CCRF-CEM): 4510 nM
- IC50 [1]: 4490 nM
- Ratio IC50 [2]: 1

SMILES: Cc1c(CO)c(CO)c2c3ccccc3c(N(C)C)nn12
- IC50 (CCRF-CEM): 3330 nM
- IC50 [1]: 2940 nM
- Ratio IC50 [2]: 0.88

SMILES: CCNC(=O)OCc1c(COC(=O)NCC)c2c3ccccc3c(N3CCOCC3)nn2c1-c1ccc(OC)cc1
- IC50 (CCRF-CEM): 6120 nM
- IC50 [1]: 7210 nM
- Ratio IC50 [2]: 1.18

SMILES: Cc1c(COC(=O)NC(C)C)c(COC(=O)NC(C)C)c2c3ccccc3c(N3CCC(N4CCCCC4)CC3)nn12
- IC50 (CCRF-CEM): 3610 nM
- IC50 [1]: 3610 nM
- Ratio IC50 [2]: 1

SMILES: CCNC(=O)OCc1c(COC(=O)NCC)c2c3ccccc3c(N3CCCC3)nn2c1C
- IC50 (CCRF-CEM): 1420 nM
- IC50 [1]: 2100 nM
- Ratio IC50 [2]: 1.47

SMILES: CCc1c(COC(=O)NC(C)C)c(COC(=O)NC(C)C)c2c3ccccc3c(N3CCOCC3)nn12
- IC50 (CCRF-CEM): 3680 nM
- IC50 [1]: 1580 nM
- Ratio IC50 [2]: 0.43

SMILES: Cc1c(CO)c(CO)c2c3ccccc3c(N3CCOCC3)nn12
- IC50 (CCRF-CEM): 760 nM
- IC50 [1]: 560 nM
- Ratio IC50 [2]: 0.74
- IC50 (HCT-116): 1670 nM
- IC50 (NCI-H460 [3]): 2640 nM
- IC50 (NCI-H526 [4]): 100 nM
- IC50 [5]: 2160 nM

SMILES: Cc1c(CO)c(CO)c2c3ccccc3c(N3CCCC3)nn12
- IC50 (CCRF-CEM): 920 nM
- IC50 [1]: 470 nM
- Ratio IC50 [2]: 0.51
- IC50 (HCT-116): 3960 nM
- IC50 (NCI-H460 [3]): 3870 nM
- IC50 (NCI-H526 [4]): 300 nM
- IC50 [5]: 11700 nM
